MEKK2mut PB1 HTS: signal of MEK5 binding to mutant human MEKK2 PB1 domain. bead flow cytometry, Alexa488-MEK5 binding to MEKK2 mutant. percent response, % at 10 µM. hit rate 0.35% among 290,000. AID 1530; in the data active = percent response above about 24%, passing the limit was not always enough
MEKK2wt PB1 HTS: raises or lowers MEK5 binding to wildtype human MEKK2 PB1 domain. binding response (% of control), % at 10 µM. hit rate 1.1% among 290,000. AID 1531. bead flow cytometry, Alexa488-MEK5 binding to MEKK2 WT; actives lie on both sides; in the data active = binding response below about 67% or above about 130%; inconclusive = no clear call, values can overlap the other calls; inactive = in between
Apaf-1 inh: inhibitors of human Apaf-1 apoptosome | O14727 | reconstituted apoptosome caspase-3 activity, DEVD-Rh110 fluorescence | inhibition, % at 20 µM | hit rate 0.71% among 330,000 | AID 489030; active = inhibition of at least 40% at 20 µM;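 also: plate controls were DMSO wells for no effect and DEVD-CHO caspase inhibitor wells for full effect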
Target sequence (O14727 whole entry, looked up): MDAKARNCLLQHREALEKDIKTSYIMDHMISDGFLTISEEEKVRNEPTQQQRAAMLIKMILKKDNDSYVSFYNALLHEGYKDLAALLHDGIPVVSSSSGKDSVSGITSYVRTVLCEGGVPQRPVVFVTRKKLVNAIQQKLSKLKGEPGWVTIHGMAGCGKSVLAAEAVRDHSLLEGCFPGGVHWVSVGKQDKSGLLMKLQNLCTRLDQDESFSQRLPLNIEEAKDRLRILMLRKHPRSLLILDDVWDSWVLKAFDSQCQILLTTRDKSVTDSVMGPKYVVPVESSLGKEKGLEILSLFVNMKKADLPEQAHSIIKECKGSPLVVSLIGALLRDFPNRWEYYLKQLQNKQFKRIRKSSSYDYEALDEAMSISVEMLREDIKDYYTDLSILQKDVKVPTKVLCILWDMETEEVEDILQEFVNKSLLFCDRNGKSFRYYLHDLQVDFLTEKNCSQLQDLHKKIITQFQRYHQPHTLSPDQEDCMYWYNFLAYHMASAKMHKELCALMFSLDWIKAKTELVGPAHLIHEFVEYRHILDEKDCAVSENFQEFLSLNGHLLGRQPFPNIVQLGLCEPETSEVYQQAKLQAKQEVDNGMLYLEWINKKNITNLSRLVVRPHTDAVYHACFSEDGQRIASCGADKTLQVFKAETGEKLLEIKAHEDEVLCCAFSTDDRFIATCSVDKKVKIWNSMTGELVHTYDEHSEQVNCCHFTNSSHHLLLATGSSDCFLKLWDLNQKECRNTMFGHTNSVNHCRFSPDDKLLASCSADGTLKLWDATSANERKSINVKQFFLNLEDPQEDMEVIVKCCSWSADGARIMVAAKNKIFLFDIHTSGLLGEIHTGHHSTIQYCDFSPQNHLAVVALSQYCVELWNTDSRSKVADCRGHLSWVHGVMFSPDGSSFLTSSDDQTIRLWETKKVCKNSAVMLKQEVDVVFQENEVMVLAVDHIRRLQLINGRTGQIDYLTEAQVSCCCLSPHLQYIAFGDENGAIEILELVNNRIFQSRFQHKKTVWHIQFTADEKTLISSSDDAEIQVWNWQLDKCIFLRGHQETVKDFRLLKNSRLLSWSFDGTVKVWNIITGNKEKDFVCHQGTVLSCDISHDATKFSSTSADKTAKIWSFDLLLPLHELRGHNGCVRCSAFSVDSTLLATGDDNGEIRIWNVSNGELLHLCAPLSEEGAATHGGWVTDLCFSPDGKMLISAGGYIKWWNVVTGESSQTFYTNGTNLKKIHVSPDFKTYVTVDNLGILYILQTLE
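Material: reconstituted apoptosome with Apaf-1, cytochrome c, caspase-9, procaspase-3, dATP. Technique: Rh110 fluorescence intensity. Buffer or medium: pH 7.5 Hepes buffer with CHAPS, BSA, DTT. Times: 30 min plus 50 min, RT.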
PREPL inh: human PREPL enzyme inhibition; hit rate 0.68% among 320,000; Q4J6C6; recombinant PREPL, fluorescence polarization activity-based probe; inhibition, % at 5.96 µM; in the data active = inhibition above about 43%;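 also: 0% = enzyme with DMSO and 100% = wells lacking enzyme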
MEKK3 PB1 HTS: raises or lowers MEK5 binding to the human MEKK3 PB1 domain; Q99759; bead-based flow cytometry, Alexa488-MEK5 binding to MEKK3; actives lie on both sides; 0 = blocked by unlabeled MEK5, 100 = vehicle; binding response (% of control), % at 10 µM; hit rate 1.4% among 290,000;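 active = binding response more than 3 SD above or below the average of its plate-row segment, actives on both sides; inconclusive = wells at one plate position flagged as instrument error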;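 also: Alexa488 bead fluorescence after subtracting the streptavidin-only scavenger bead signal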
UBC13 polyUb: blocks human UBC13 polyubiquitin chain formation; TR-FRET; inhibition, % at 20 µM; hit rate 0.47% among 330,000; in the data active = inhibition above about 45%, passing the limit was not always enough; inconclusive = no clear call, values can overlap the other calls
Casp3 UBC13 ctr: inhibits human caspase-3 in UBC13 counter-screen. Recombinant caspase-3, Caspase-Glo 3/7 luminescence, 60 min. AID 488856. shares compounds with UBC13 polyUb. hit rate 4% among 1,400. inhibition, % at 20 µM;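 active = mean inhibition across replicates above about 26%, limit read from the data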;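 also: plate controls were DMSO with caspase-3 for no effect and DMSO wells lacking enzyme for full effect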
UBC13 confirm: human UBC13 polyubiquitin inhibition, confirmed. shares compounds with UBC13 polyUb. UBC13 polyubiquitination, TR-FRET, biochemical. inhibition, % at 10 µM. hit rate 68% among 1,400. AID 488859; in the data active = inhibition above about 45%; inconclusive = no clear call, values can overlap the other calls
* hit, by the source's call; u = inconclusive; x = not tested or not shown. Sampled rows, rich in hits. Any-hit rate of the full collection: about 3.1%.

SMILES | MEKK2mut PB1 HTS | MEKK2wt PB1 HTS | Apaf-1 inh | PREPL inh | MEKK3 PB1 HTS | UBC13 polyUb | Casp3 UBC13 ctr | UBC13 confirm
CCc1ccc2c(c1)C(=O)c1ccccc1C2=O | -1 | 102 | 11 | 16 | 106 | 36 | x | x
Cn1c(=O)c2c(ncn2Cc2cccc(Cl)c2)n(C)c1=O | -5 | 93 | -19 | -1 | 90 | 74* | -9 | 75*
Nc1ccc(N2CCCCC2)cc1N1CCCCC1 | x | x | 33 | 38 | x | -13 | x | x
CS(=O)(=O)c1ccc(Cl)c(NC(=O)CSc2nc3ccccc3c(=O)n2Cc2ccco2)c1 | x | x | 8 | -3 | x | 5 | x | x
CC1CCN(c2c(NCc3ccc(C(=O)N4CCN(C5CCCCC5)CC4)cc3)c(=O)c2=O)CC1 | -3 | 98 | 0 | 13 | 103 | 69* | -1 | 58*
CCOc1ccc(NC(=O)Cn2c(=O)n(CCCC(=O)NC3CCN(Cc4ccccc4)CC3)c(=O)c3ccccc32)cc1 | 5 | 115 | 13 | 10 | 101 | 92* | -1 | 97*
Cc1ccc(NC(=S)NNC(=O)c2nnn(-c3ccccc3)c2C)cc1 | -2 | 94 | 9 | -3 | 95 | 45* | 3 | 48*
NCCCn1c(C(=O)c2cc(Cl)c(N)c(Cl)c2)c2ccc(C(F)(F)F)cc2[n+]1[O-] | x | x | 10 | 21 | x | 103* | 1 | 111*
COc1ccc(-c2cc(-c3cccs3)nc(OC)c2C#N)cc1OC | 11 | 100 | -2 | 2 | 102 | 50* | -2 | 44
CN1CCCN(C(=O)CNC(=O)c2ccc(Cl)cc2Cl)CC1 | x | x | 6 | 20 | x | -4 | x | x
Cc1ccc(NC2CCCN(C(=O)CCCN3CCCCC3=O)C2)cc1C (centres undefined) | -1 | 101 | -3 | 18 | 103 | -1 | x | x
Cc1cc2nc(Cl)c(Cl)nc2cc1C | -1 | 94 | -1 | -7 | 104 | 47* | 7 | 7
CCSc1nc2ccccc2c(=O)n1-c1c(C)n(C)n(-c2ccccc2)c1=O | 0 | 100 | -13 | 8 | 106 | -1 | x | x
Cc1ccc(S(=O)(=O)NC(C(=O)OCC(=O)NC2CCS(=O)(=O)C2)C(C)C)cc1 (centres undefined) | -3 | 101 | -1 | 2 | 100 | 7 | x | x
CCC(C)(C)NC(=O)CN(C(=O)c1snc(C(N)=O)c1N)c1ccc2nc(C)sc2c1 | -4 | 96 | 0 | 11 | 98 | 74* | 2 | 83*
O=C(Nc1ccccc1)N(CCN1CCOCC1)Cc1ccccc1F | 6 | 104 | -8 | 12 | 103 | 8 | x | x
CCN(Cc1ccccc1)C(=O)c1nn(-c2ccc(OC)cc2)c(=O)c2c1c1ccccc1n2C | -4 | 91 | 6 | 1 | 102 | 45* | -2 | u
Cc1cc2occ(CC(=O)N(C)CC(=O)Nc3cccc(F)c3)c2cc1C | 3 | 106 | 16 | 5 | 101 | -2 | x | x
Cc1ccc(N(CC(=O)NC2CCCCC2)C(=O)CCCC(=O)Nc2ccccn2)cc1 | -2 | 95 | 1 | 11 | 99 | 4 | x | x
COc1ccc(Br)cc1S(=O)(=O)Nc1ncn[nH]1 | 4 | 104 | 11 | 1 | 99 | 3 | x | x
CC1CC(C)CN(CCCNC(=O)C2CCN(c3ncnc4c3sc3cccc(F)c34)CC2)C1 (centres undefined) | -11 | 120 | 2 | 31 | 96 | 48* | -2 | 54*
CC(/C=N/NC(=O)c1sc(N)nc1C)=C\c1ccccc1 | 0 | 103 | -13 | 16 | 108 | 85* | 43* | 96*
CN1CCN(CCCNC(=O)c2ccc(/C=C3\Oc4ccccc4N(Cc4ccccc4F)C3=O)cc2)CC1 | 29* | 159* | 38 | -92 | 104 | 45* | -4 | 52*
O=C(CSC1=NS(=O)(=O)c2cc(F)ccc2N1)NCc1ccc(F)cc1 | x | x | 5 | -8 | x | 0 | x | x
O=C(CN(c1ccccc1)S(=O)(=O)c1ccccc1[N+](=O)[O-])Nc1cccnc1 | 5 | 110 | 4 | -10 | 103 | 11 | x | x
SMILES | MEKK2mut PB1 HTS | MEKK2wt PB1 HTS | Apaf-1 inh | PREPL inh | MEKK3 PB1 HTS | UBC13 polyUb | Casp3 UBC13 ctr | UBC13 confirm
Cc1ccc(N(C(=O)c2snc(C(N)=O)c2N)C(C(=O)NC2CCCC2)c2ccc(C)o2)cc1 (centres undefined) | -3 | 93 | 21 | 3 | 101 | 64* | -1 | 71*
COc1ccc(OC)c(NC(=O)c2cccc(N3C(=O)C4C5C=CC(C6CC56)C4C3=O)c2)c1 (centres undefined) | 11 | 104 | 8 | 3 | 104 | 4 | x | x
CCOC(=O)c1cc(-c2ccc(OC)cc2F)nc2c1c(C)nn2CCC#N | 6 | 97 | 15 | -1 | 98 | 49* | -3 | 44
Cn1c(CO)cnc1SCC(=O)c1ccc(F)cc1 | 2 | 106 | -4 | 9 | 104 | -1 | x | x
CCOc1cc(N2CCOCC2)c(OCC)cc1NC(=O)COC(=O)CCOc1ccc(C(C)(C)C)cc1 | x | x | 29 | 6 | x | -4 | x | x
Cc1ccc(C(C)C)c2c1C(c1ccc3c(c1)OCO3)CC(=O)O2 (centres undefined) | x | x | 15 | x | x | x | x | x
COc1ccc(NC(=O)CS(=O)CC(=O)Nc2cc(Cl)ccc2OC)cc1 (centres undefined) | -8 | 93 | -6 | 0 | 93 | 54* | -2 | 53*
COc1cc(C(=O)Nc2nc3ccc(S(C)(=O)=O)cc3s2)cc(OC)c1C | 3 | 99 | 12 | 4 | 103 | 47* | 0 | 24
COC(=O)C1=C(C)N(Cc2ccccc2)C(=NCc2ccco2)N[C@H]1c1cccc(F)c1 | x | x | 38 | 19 | x | 30 | x | x
C#CCNC(=O)C1=C[C@H](c2cn(C(C)=O)c3ccccc23)C[C@H](OCc2ccc(CO)cc2)O1 | -15 | 80 | 6 | 13 | 83 | 63* | -2 | 46*
CC1(c2nnc(-c3cccc(Cl)c3)o2)CC(c2ccccc2Br)=NO1 (centres undefined) | -8 | 96 | 11 | -6 | 98 | 10 | x | x
COCCCNC(=O)Cn1cc(/C=C(\C#N)C(=O)NC2CCCC2)c2ccccc21 | 4 | 102 | 1 | -10 | 100 | -16 | x | x
COc1ccc(N=C2S/C(=C\c3ccc(OCC(=O)O)cc3)C(=O)N2CCc2c[nH]c3ccccc23)cc1 | -16 | 65 | 26 | x | 79 | -72 | x | x
CC(=O)c1ccc(NC(=O)CSc2nnc(C3CC3)n2C2CC2)cc1 | x | x | -9 | 3 | x | 6 | x | x
CN(CCOc1ccccc1)C(=O)C1CCC(=O)N(CCCN2CCCC2=O)C1 (centres undefined) | 3 | 100 | -1 | 6 | 99 | -4 | x | x
CCCCn1c(SCC(=O)Nc2cc(C)on2)nc2ccsc2c1=O | 4 | 101 | -8 | 12 | 99 | 6 | x | x

Screening results from PubChem.
